ChEMBL document CHEMBL1150347, “A prodomain peptide of Plasmodium falciparum cysteine protease (falcipain-2) inhibits malaria parasite development” (J Med Chem, 2008)
Active and inactive are the calls of the source. The rule behind the calls is not given here. Residues, ends and D or L forms follow the SMILES beside them.

Legend:
[1] = molecular target: T1, Falcipain 2 (Plasmodium falciparum) (UniProt Q9N6S8); experiment: Inhibition of Plasmodium falciparum falcipain-2 in RBC assessed as hemoglobin degradation after 24 hrs by SDS-PAGE
T1 sequence (whole entry): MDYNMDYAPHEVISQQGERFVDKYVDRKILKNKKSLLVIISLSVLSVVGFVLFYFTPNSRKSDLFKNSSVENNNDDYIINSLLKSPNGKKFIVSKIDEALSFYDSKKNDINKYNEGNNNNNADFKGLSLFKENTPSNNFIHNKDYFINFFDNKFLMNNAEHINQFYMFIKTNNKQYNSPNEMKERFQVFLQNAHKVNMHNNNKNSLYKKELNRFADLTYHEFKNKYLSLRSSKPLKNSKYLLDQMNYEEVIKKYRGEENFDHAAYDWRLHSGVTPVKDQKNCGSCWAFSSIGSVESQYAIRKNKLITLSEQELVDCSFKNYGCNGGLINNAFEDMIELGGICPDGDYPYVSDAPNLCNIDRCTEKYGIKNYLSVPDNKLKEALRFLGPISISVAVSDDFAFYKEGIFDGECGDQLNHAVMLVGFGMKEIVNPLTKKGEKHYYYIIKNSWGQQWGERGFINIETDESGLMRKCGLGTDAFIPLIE
How it was run: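 Ring-stage P. falciparum treated 24 h. Infected RBCs lysed with 0.15% saponin in PBS on ice for 10 min, then washed three times with cold PBS. About 1 × 10^6 parasites per lane run on 15% SDS-PAGE in Laemmli buffer; Coomassie staining used to look for undigested hemoglobin.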

[2] = molecular target: T1, Falcipain 2 (Plasmodium falciparum); experiment: Inhibition of Plasmodium falciparum 3D7 falcipain-2 in RBC assessed as Z-FR-AMC substrate hydrolysis by confocal microscopy relative to control; conditions: concentration not given here
How it was run: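 3D7 cultures at 4-5% parasitemia given FITC-labelled peptide for 10 h at 24-28 h post-invasion. After washing in complete medium, Z-F-R-AMC added for 10 min. Confocal imaging: FITC excitation 488 nm, emission 505-530 nm; released AMC captured through a UV band-pass filter. Fluorescence averaged over selected whole parasites and compared with untreated infected cells.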

Plasmodium falciparum [3] = experiment: Growth inhibition at 24 hrs of Plasmodium falciparum 3D7 by [3H]hypoxanthine uptake; type: functional, organism-based
How it was run: (§1)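 Synchronized ring-stage P. falciparum-infected RBCs incubated 24 h with a range of peptide concentrations, with OVA peptide as control. About 1 µCi [3H]hypoxanthine added per well and cultures kept a further 24 h. Cells harvested and incorporated label counted by scintillation.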

Plasmodium falciparum [4] = experiment: Growth inhibition as reduced parasitaemia at 24 hrs for Plasmodium falciparum 3D7 by Giemsa-stained smear counting; parameters: scale not given: the % may be the effect or the level left
Falcipain 2 = molecular target: T2, Falcipain 2 (Plasmodium falciparum, UniProt Q9N6S8); experiment: (§2) Inhibition of Plasmodium falciparum recombinant falcipain-2
T2 sequence (Q9N6S8 whole entry): T1 sequence (whole entry)
How it was run: (§3)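 Refolded recombinant falcipain-2 at 200 nM, preincubated with peptide for 10 min at room temperature. Z-F-R-AMC then added at 7 µM in 100 mM sodium acetate pH 5.5 with 10 mM DTT. AMC release (ex 355/em 460 nm) followed for 30 min at room temperature. Km/Vmax from varied substrate; Ki from double-reciprocal plot; three experiments.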

Plasmodium falciparum [5] = experiment: Growth inhibition as abnormal food vacuole formation after 36 hrs in Plasmodium falciparum trophozoite infected erythrocytes; type: functional, organism-based
Plasmodium falciparum [6] = experiment: Growth inhibition at 24 hrs of Plasmodium falciparum 3D7 at 100 uM by [3H]hypoxanthine uptake; type: functional; how it was run: as §1
Plasmodium falciparum [7] = experiment: Inhibition of Plasmodium falciparum recombinant falcipain-1
How it was run: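 Active recombinant falcipain-1 incubated with prodomain peptide; protease activity read as fluorescence from Z-FR-AMC cleavage at pH 5.5, followed over 30 min. Three independent sets of experiments.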

Plasmodium falciparum [8] = experiment: Growth inhibition as merozoite release after 36 hrs in Plasmodium falciparum infected erythrocytes; type: functional, organism-based
Plasmodium falciparum [9] = experiment: Growth inhibition after 10 hrs of Plasmodium falciparum expressing KAHRP-His-GFP at 100 uM; type: functional, organism-based
How it was run: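 KAHRP(-His)-GFP transgenic line, kept on 0.25 nM WR99210, sorbitol-synchronized, cultured in human RBCs (4% hematocrit) in RPMI. Peptide added at the ring stage. GFP fluorescence imaged after 3 h and 10 h of treatment, with bright field and DAPI; growth arrest read as loss of GFP signal.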

[10] = molecular target: T1, Falcipain 2 (Plasmodium falciparum); experiment: as §2; how it was run: as §3

Q: How did the Activity [1] turn out when CC(C)C[C@H](NC(=O)[C@H]1O[C@@H]1C(=O)O)C(=O)NCCCCN=C(N)N was run?
A: Active

Q: Which inhibition [2] does the source give for CC[C@H](C)[C@H](NC(=O)[C@H](Cc1ccccc1)NC(=O)[C@H](CCSC)NC(=O)[C@H](Cc1ccc(O)cc1)NC(=O)[C@H](Cc1ccccc1)NC(=O)[C@H](CCC(N)=O)NC(=O)[C@H](CC(N)=O)NC(=O)[C@@H](NC(=O)[C@H](Cc1cnc[nH]1)NC(=O)[C@H](CCC(=O)O)NC(=O)[C@H](C)NC(=O)[C@H](CC(N)=O)NC(=O)[C@H](CC(N)=O)NC(=O)[C@H](CCSC)NC(=O)[C@H](CC(C)C)NC(=S)Nc1cccc2c1C(=O)OC21c2ccccc2Oc2cc(O)ccc21)[C@@H](C)CC)C(=O)O (some centres not stated) here?
A: 50%

Q: How did the Activity (Plasmodium falciparum [3]) turn out when CSCC[C@H](NC(=O)[C@H](CC(N)=O)NC(=O)[C@@H](NC(=O)[C@H](CCCCN)NC(=O)[C@H](Cc1c[nH]cn1)NC(=O)[C@H](C)NC(=O)[C@H](CC(N)=O)NC(=O)[C@H](CCC(N)=O)NC(=O)[C@H](CC(C)C)NC(=O)[C@H](Cc1ccccc1)NC(=O)[C@@H](NC(=O)[C@H](CCC(N)=O)NC(=O)[C@H](Cc1ccccc1)NC(=O)[C@H](CCCNC(=N)N)NC(=O)[C@H](CCC(=O)O)NC(=O)[C@H](CCCCN)NC(=O)[C@H](CCSC)NC(=O)[C@@H](N)CCC(=O)O)C(C)C)C(C)C)C(=O)N[C@@H](Cc1c[nH]cn1)C(=O)N[C@@H](CC(N)=O)C(=O)O (H-EMKERFQVFLQNAHKVNMHN-OH) was run?
A: inactive

Q: Which results are given for CC[C@H](C)[C@H](NC(=O)[C@H](Cc1ccccc1)NC(=O)[C@H](CCSC)NC(=O)[C@H](Cc1ccc(O)cc1)NC(=O)[C@H](Cc1ccccc1)NC(=O)[C@H](CCC(N)=O)NC(=O)[C@H](CC(N)=O)NC(=O)[C@@H](NC(=O)[C@H](Cc1c[nH]cn1)NC(=O)[C@H](CCC(=O)O)NC(=O)[C@H](C)NC(=O)[C@H](CC(N)=O)NC(=O)[C@H](CC(N)=O)NC(=O)[C@H](CCSC)NC(=O)[C@@H](N)CC(C)C)[C@@H](C)CC)C(=O)O (H-LMNNAEHINQFYMFI-OH)?
A: Activity (Plasmodium falciparum [4]): 50%; Ki (Falcipain 2): 3.8 µM; Activity [1]: Active; Activity (Plasmodium falciparum [5]): Active; inhibition at 100 µM (Plasmodium falciparum [6]): 50%; Activity (Plasmodium falciparum [7]): inactive; Activity (Plasmodium falciparum [8]): Active; Activity (Plasmodium falciparum [9]): Active

Q: For CC[C@H](C)[C@H](NC(=O)[C@H](Cc1ccccc1)NC(=O)[C@@H](NC(=O)[C@H](Cc1ccc(O)cc1)NC(=O)[C@H](Cc1ccccc1)NC(=O)[C@H](CCC(N)=O)NC(=O)[C@H](CC(N)=O)NC(=O)[C@@H](NC(=O)[C@H](Cc1c[nH]cn1)NC(=O)[C@H](CCC(=O)O)NC(=O)[C@@H](NC(=O)[C@H](CC(N)=O)NC(=O)[C@H](CC(N)=O)NC(=O)[C@H](CCSC)NC(=O)[C@@H](N)CC(C)C)C(C)C)[C@@H](C)CC)[C@@H](C)O)C(=O)O (H-LMNNVEHINQFYTFI-OH), which Activity [10] is on record?
A: Active

Q: Which Activity (Plasmodium falciparum [3]) does the source give for CC(C)C[C@H](NC(=O)[C@H](Cc1ccccc1)NC(=O)[C@@H](NC(=O)[C@H](CCC(N)=O)NC(=O)[C@H](Cc1ccccc1)NC(=O)[C@@H](N)CCCNC(=N)N)C(C)C)C(=O)N[C@@H](CCC(N)=O)C(=O)N[C@@H](CC(N)=O)C(=O)N[C@@H](C)C(=O)N[C@@H](Cc1c[nH]cn1)C(=O)N[C@@H](CCCCN)C(=O)N[C@H](C(=O)O)C(C)C (H-RFQVFLQNAHKV-OH) here?
A: inactive

Q: How did the Activity (Plasmodium falciparum [4]) turn out when CC[C@H](C)[C@H](NC(=O)[C@H](CCSC)NC(=O)[C@H](Cc1ccc(O)cc1)NC(=O)[C@H](Cc1ccccc1)NC(=O)[C@H](CCC(N)=O)NC(=O)[C@H](CC(N)=O)NC(=O)[C@@H](NC(=O)[C@H](Cc1cnc[nH]1)NC(=O)[C@H](CCC(=O)O)NC(=O)[C@H](C)NC(=O)[C@H](CC(N)=O)NC(=O)[C@H](CC(N)=O)NC(=O)[C@H](CCSC)NC(=O)[C@H](CC(C)C)NC(=O)[C@H](CCCCN)NC(=O)[C@H](CCCCN)NC(=O)[C@H](Cc1c[nH]c2ccccc12)NC(=O)[C@H](CCCCN)NC(=O)[C@H](CCSC)NC(=O)[C@H](CCCNC(=N)N)NC(=O)[C@H](CCCNC(=N)N)NC(=O)[C@H](CC(N)=O)NC(=O)[C@H](CCC(N)=O)NC(=O)[C@H](Cc1ccccc1)NC(=O)[C@H](Cc1c[nH]c2ccccc12)NC(=O)[C@@H](NC(=O)[C@H](CCCCN)NC(=O)[C@@H](NC(=O)[C@H](CCC(N)=O)NC(=O)[C@@H](N)CCCNC(=N)N)[C@@H](C)CC)[C@@H](C)CC)[C@@H](C)CC)C(=O)O (H-RQIKIWFQNRRMKWKKLMNNAEHINQFYMI-OH) was run?
A: 50%

Q: Which Activity [10] does the source give for CC[C@H](C)[C@H](N)C(=O)N[C@@H](CO)C(=O)N[C@@H](CCC(N)=O)C(=O)N[C@@H](C)C(=O)N[C@H](C(=O)N[C@@H](Cc1cnc[nH]1)C(=O)N[C@@H](C)C(=O)N[C@@H](C)C(=O)N[C@@H](Cc1cnc[nH]1)C(=O)N[C@@H](C)C(=O)N[C@@H](CCC(=O)O)C(=O)N[C@H](C(=O)N[C@@H](CC(N)=O)C(=O)N[C@@H](CCC(=O)O)C(=O)N[C@@H](C)C(=O)NCC(=O)N[C@@H](CCCNC(=N)N)C(=O)O)[C@@H](C)CC)C(C)C [ovalbumin peptide] (H-ISQAVHAAHAEINEAGR-OH) here?
A: inactive

Q: What about the Activity (Plasmodium falciparum [3]) of the same compound?
A: inactive

Q: What about the inhibition at 100 µM (Plasmodium falciparum [6]) of the same compound?
A: 80%
